Assay outcomes (PubChem BioAssay)
Hits are enriched below; roughly 2% of the tested compounds scored in any of these assays.
CDK5 inh: inhibitors of human CDK5/p35 kinase, primary screen, biochemical, single concentration; Cyclin-dependent kinase 5 (Homo sapiens) + Cyclin-dependent kinase 5 activator 1 (Homo …; Recombinant CDK5/p35, ADP-Glo luminescence, 60 min; inhibition, % at 10 µM; 0.01% of 330,000 active;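 active means highest replicate inhibition of at least 50% and at least 75% of replicates reaching 50%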;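 further: plate controls were DMSO neutral control for no effect and GW8510 at 10 µM for full effect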
dFosB act-1: activators of delta FosB homodimer, primary screen, biochemical, fluorescence polarization, TAMRA-CDK5 oligo, single point. activation, % at 25 µM. 0.99% of 340,000 active. purified delta FosB; percent of positive-control signal above neutral wells. AID 493131, 2011;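 active means mean activation above about 17%, with every replicate also reaching it, limit read from the data, passing the limit was not always enough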
Target sequence (P13346 whole entry, looked up): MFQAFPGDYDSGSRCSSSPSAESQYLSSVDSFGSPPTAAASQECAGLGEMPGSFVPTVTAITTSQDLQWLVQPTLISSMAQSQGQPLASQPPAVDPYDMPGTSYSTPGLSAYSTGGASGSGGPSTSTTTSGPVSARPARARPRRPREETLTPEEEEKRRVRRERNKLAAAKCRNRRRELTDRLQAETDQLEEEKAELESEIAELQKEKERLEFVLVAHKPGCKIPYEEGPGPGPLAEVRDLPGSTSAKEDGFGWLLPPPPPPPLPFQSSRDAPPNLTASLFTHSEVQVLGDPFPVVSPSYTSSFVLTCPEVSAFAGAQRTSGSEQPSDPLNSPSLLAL
SR-BI DiI inh: inhibitors of SR-BI mediated HDL lipid uptake, primary screen, ldlA[mSR-BI] cells, fluorescence, single point | 0.96% of 320,000 active | Scavenger receptor class B member 1 (Mus musculus), Q61009 | ldlA[mSR-BI] CHO cells, DiI-HDL uptake fluorescence, 3 h | inhibition, % at 12.5 µM;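 active means mean replicate inhibition of at least 70% and a set share of replicates each scoring 70 or more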;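 further: 0% = median of neutral control wells and 100% = median of positive control wells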
SR-BI DiI-HDL act: activators of SR-BI mediated DiI-HDL uptake, primary screen, ldlA[mSR-BI] CHO cells, DiI fluorescence; AID 504775, 2011; activation, % at 12.5 µM; 3 h; 100 = double the neutral-control signal; 0.096% of 320,000 active;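 active means mean replicate activation of at least 60% and every replicate at or above 60%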;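 further: 0% = median plate neutral-control signal and 100% = twice that signal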
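Material – SR-BI-overexpressing, LDLR-lacking CHO cells · Medium – BSA-supplemented, HEPES-buffered Ham's F12, pH 7.4 · Doses – single concentration · Times – compound with DiI-HDL co-incubation, 3 h at 37 °C · Measured by – bottom-read fluorescence, 550/595 nm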
dFosB act-2: activators of mouse delta FosB DNA binding, confirmation, biochemical, fluorescence polarization, TAMRA-CDK5 oligo, cherry-picked samples; 2,400 tested, under 10 active; activation, % at 24.9 µM; purified delta FosB; normalised: neutral wells 0, positive control 100; shares compounds with dFosB act-1;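 active means highest replicate activation at or above 34% and every replicate reaching that threshold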;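 further: higher polarization means more probe DNA bound by delta FosB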
Active calls of the source: *; ? = inconclusive; / = not tested or not shown.

SMILES	CDK5 inh	dFosB act-1	SR-BI DiI inh	SR-BI DiI-HDL act	dFosB act-2
CCOC(=O)c1c(NC(=O)C(NCCN(C)C)c2ccccc2)sc2c1CCCC2 (stereo not drawn)	0.3	34.1*	6.3	-6.3	?
COc1ccc(N(C(=O)c2snc(C(N)=O)c2N)C(C(=O)NC2CCCC2)c2ccc(F)cc2)c(OC)c1 (stereo not drawn)	-1.6	32.4*	-36.2	36.2	-6.5
O=C(CSc1ccc(-c2nc3ccccc3[nH]2)cn1)Nc1ccc2c(c1)OCCO2	-0.7	40.2*	5.9	-5.9	5.8
Cc1nn(S(=O)(=O)c2cccc([N+](=O)[O-])c2)c(C)c1S(=O)(=O)N1CCOCC1	-5.1	10.2	-0.4	0.4	/
COc1ccc(N2CCN(S(=O)(=O)CCNC(=O)COc3cccc(OC)c3)CC2)cc1	-8.2	-4.4	43.9	/	/
COc1ccc(/C=N/NC(=O)c2ccc(COc3cccc4cccnc34)cc2)cc1OC	-2.3	18.9*	?	-74.0	-1.1
CCC(C)NC(=O)Cn1c(=O)n(-c2ccc(OC)cc2)c(=O)c2ccc(C(=O)NCc3ccc(C)cc3)cc21 (stereo not drawn)	-0.5	32.9*	45.0	-45.0	4.8
CCOC(=O)c1c(NC(=O)c2ccco2)sc2c1CCCC2	-1.8	5.3	4.6	-4.6	/
NC(=O)c1nsc(C(=O)N(c2ccccc2F)C(C(=O)NCc2ccccc2)c2ccc(O)cc2)c1N (stereo not drawn)	0.3	32.0*	-8.3	8.3	4.5
Cc1ccc(C)c(NC(=O)Cn2nnc(C(=O)NCc3ccco3)c2N)c1	1.3	29.9*	5.1	-5.1	-4.8
COc1ccccc1Nc1nc(-c2cccc([N+](=O)[O-])c2)cs1	-0.6	-0.1	59.0	-59.0	/
N/C(=N\OC(=O)COc1ccc(Cl)cc1Cl)c1cccnc1	-0.7	24.3*	15.8	-15.8	-4.0
O=C(C[C@H]1C/C=C\CC[C@H](Cc2ccc(F)cc2)C(=O)O[C@@H](c2ccccc2)CNC1=O)N[C@@H](CO)Cc1ccccc1	0.5	?	14.7	-14.7	/
O=C1CC(=C2c3ccccc3-c3ccccc32)C(=O)N1CCCCN1CCN(c2ccccc2)CC1	0.8	32.8*	9.4	-9.4	2.5
Cc1ccccc1-c1cc(C(=O)NCc2ccc3c(c2)OCO3)n(CC2CC(c3cccnc3)=NO2)n1 (stereo not drawn)	1.5	-1.0	-6.9	6.9	/
Nc1nonc1-n1nnc(C(=O)N/N=C/c2ccoc2)c1CSc1ccc(Cl)cc1	-0.7	-1.7	-4.5	4.5	/
O=C(NCCc1cnc[nH]1)c1ccc(-c2ccccc2)cc1	1.3	-0.2	-3.2	3.2	/
CCOc1ccccc1CNC(=O)C1CCN(c2nnc(C)c3c(C)n(-c4ccc(C)cc4)nc23)CC1	1.9	85.3*	58.7	-58.7	4.6
Cc1ccc(-n2nc3c(=O)n(C(C)C(=O)NCc4ccccc4Cl)nc(C)c3c2C)cc1 (stereo not drawn)	1.2	28.1*	69.2	-69.2	1.4
CN(CC(=O)NC(=O)NC1CCCCC1)CC(=O)Nc1ccc(Cl)cc1	-1.5	-15.1	-3.3	3.3	/
COc1ccc(COC(=O)c2ccc(S(=O)(=O)N3CCC(C)CC3)cc2)cc1	0.7	19.0*	3.1	-3.1	-0.1
CC(=O)c1ccc(OCC(O)CN2CCN(CCN3C(=O)c4cccc5cccc(c45)C3=O)CC2)cc1 (stereo not drawn)	0.9	37.6*	35.3	-35.3	-4.5
CCN(CC)CCCCCC(=O)Nc1ccccc1C(=O)Nc1ccccc1	-0.4	5.7	2.1	-2.1	/
NC(=O)c1ccc(NC(=O)CSC2=Nc3ccccc3C3CC=NN23)cc1 (stereo not drawn)	0.0	24.9*	1.1	-1.1	-1.7
C=CCNC(=O)C1CC(=O)N(c2ccc(OCC(=O)Nc3cccc(OC)c3)cc2)C1 (stereo not drawn)	1.7	-3.8	/	/	/
SMILES	CDK5 inh	dFosB act-1	SR-BI DiI inh	SR-BI DiI-HDL act	dFosB act-2
Nc1nc(N)c2c(ccc3nccc32)[nH]1	3.5	35.7*	-7.3	7.3	-6.8
O=C(Nc1cccc(-n2cnnn2)c1)C1CCCN(Cc2cccc(C(F)(F)F)c2)C1 (stereo not drawn)	-0.1	-9.3	11.0	-11.0	/
Cc1cccc(-n2ncc3c(=O)[nH]c(SCC(=O)N4CC(=O)Nc5ccccc54)nc32)c1	-0.5	47.0*	-3.1	3.1	3.6
CC(OC(=O)c1cccc(-n2cnnn2)c1)C(=O)Nc1ccc(F)c(F)c1F (stereo not drawn)	-9.9	29.6*	0.6	-0.6	-0.7
COCCC(=O)N1CCC(Oc2ccc(C(=O)NC(C)CCn3cccn3)cc2)CC1 (stereo not drawn)	0.4	-2.2	-8.5	8.5	/
CCOc1ccccc1CNC(=O)Cn1nc(C)c2c(C)n(-c3ccc(C)cc3)nc2c1=O	-1.1	52.8*	53.4	-53.4	1.1
CN(CC(=O)Nc1ccccc1Br)C(=O)CNC(=O)c1ccc(Oc2ccccc2)cc1	0.2	-14.2	18.8	-18.8	/
NC(N)=NS(=O)(=O)c1ccc(N/C=C/C(=O)c2ccc(Cl)c(Cl)c2)cc1	0.0	45.5*	-7.3	7.3	3.6
CCOCC(O)CNc1ccccc1 (stereo not drawn)	-0.4	-2.7	-28.0	28.0	/
COc1ccc2cc1Oc1ccc(cc1)C[C@H]1c3cc(c(OC)cc3CCN1C)Oc1c(OC)c(OC)cc3c1[C@H](C2)N(C)CC3	-3.2	25.9*	-20.0	20.0	?
CCOC(=O)c1nn(-c2ccccc2)c(=O)cc1OCC(=O)Nc1ccccc1OCC	1.0	-1.8	-13.0	13.0	/
Cc1ccc(NC(=O)c2c(C(=O)Nc3ccccc3)sc3nc(C)cc(=O)n23)cc1	1.9	31.6*	39.3	-39.3	-3.2
Cc1cc(Br)cc(Br)c1OCC(=O)NNC(=O)CCC(=O)NCc1ccccc1	1.9	25.4*	-28.8	28.8	0.9
COc1ccc(NC(=O)C2CCN(C(=O)[C@@H]3Cc4ccccc4CN3C(=O)OC(C)(C)C)CC2)cc1	1.0	-13.4	4.8	-4.8	/
Cc1ccc2nc(-c3ccc(NC(=O)COC(=O)c4ccc(Br)o4)cc3)sc2c1	1.4	35.3*	19.0	-19.0	2.2
O=C(NNC(=O)c1c(O)c2ccccc2[nH]c1=O)c1ccccc1Br	0.5	51.6*	-2.1	2.1	0.4
CN1CCN(C2=Nc3c(Cl)cc(Cl)c4cccc2c34)CC1	1.0	20.3*	13.3	-13.3	-0.5
Cc1cccc(NC(=O)CCC(=O)Nc2nnc(C3CCCCC3)s2)c1	-0.2	30.1*	3.7	-3.7	4.1
Cc1ccc(C)c(Cn2c3ccccc3c3cnn(CC(=O)NCc4ccccn4)c(=O)c32)c1	-6.5	21.0*	26.0	-26.0	0.7
O=C(NCCC1CCCCN1S(=O)(=O)c1cccs1)C(=O)NCc1ccccc1 (stereo not drawn)	0.2	4.8	9.1	-9.1	/
COc1cc2nc(CN3CCOCC3)n(CC(=O)NCC(F)(F)F)c(=O)c2cc1OC	3.6	4.1	/	/	/
COc1ccc(-c2cc3c(=O)n(CC(=O)NCc4cccnc4)ncn3n2)cc1	0.2	3.2	21.8	-21.8	/
COc1ccccc1C(=O)N(CCN(C)C)c1nc2cc(C)cc(C)c2s1	0.1	-0.8	6.2	-6.2	/
Cc1ccc(C)c(NC(=O)CN(C)C(=O)c2cccc(N3C(=O)CCC3=O)c2)c1	-2.9	-7.2	-12.1	12.1	/
COc1cccc(-n2nnc3c(=O)n(CC(=O)Nc4ccc(C)cc4)cnc32)c1	0.4	27.0*	-22.3	22.3	-6.3
